Measurements reported in ChEMBL document CHEMBL1128538, “Novel antagonists of platelet-activating factor. 1. Synthesis and structure-activity relationships of benzodiazepine and benzazepine derivatives of 2-methyl-1-phenylimidazo[4,5-c]pyridine” (J Med Chem, 1995).

Target: Platelet-activating factor receptor (Mus musculus) (UniProt Q62035)
Experiment: Ability to protect mice from lethal effects after administration of PAF (Platelet-Activating Factor)
Format: functional, organism-based
Summary of the method: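 Mice received the test agent orally and were then given a lethal PAF injection. ED50 was taken as the oral dose that protected the animals from PAF-induced death.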

Sequence of Platelet-activating factor receptor (Mus musculus) (Q62035 whole entry): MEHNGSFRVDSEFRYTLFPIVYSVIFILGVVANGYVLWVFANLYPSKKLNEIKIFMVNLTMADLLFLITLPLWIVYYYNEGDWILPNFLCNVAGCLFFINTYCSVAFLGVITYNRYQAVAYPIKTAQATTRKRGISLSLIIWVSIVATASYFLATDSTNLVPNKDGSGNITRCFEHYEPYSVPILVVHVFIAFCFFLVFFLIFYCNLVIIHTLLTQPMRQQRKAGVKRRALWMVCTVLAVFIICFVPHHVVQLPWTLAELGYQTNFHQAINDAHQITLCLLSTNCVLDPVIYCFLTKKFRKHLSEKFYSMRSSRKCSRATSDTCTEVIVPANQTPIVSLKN

First: Cc1nc2cnccc2n1-c1ccc(C2CC(=O)N(C)c3cc(Cl)c(Cl)cc3C2)cc1 (stereo not given)
Second: Cc1nc2cnccc2n1-c1ccc(C2CC(=O)Nc3cc(Cl)c(Cl)cc3C2)cc1 (stereo not given)
The ED50 of the first is 1.7-fold lower: 0.03 mg/kg for the first, 0.05 mg/kg for the second.

First: Cc1nc2cnccc2n1-c1ccc(C2=Nc3ccccc3N(C)C(=O)C2)cc1
Second: Cc1nc2cnccc2n1-c1ccc(C2=Nc3ccccc3NC(=O)C2)cc1
The ED50 of the first is 17-fold lower: 0.03 mg/kg for the first, 0.5 mg/kg for the second.

Going from `Cc1cc2c(cc1C)NC(=O)CC(c1ccc(-n3c(C)nc4cnccc43)cc1)=N2` to `Cc1nc2cnccc2n1-c1ccc(C2=Nc3cc(Cl)c(Cl)cc3NC(=O)C2)cc1`, the ED50 falls from 0.12 mg/kg to 0.07 mg/kg (1.7-fold).

Going from `Cc1nc2cnccc2n1-c1ccc(C2=CCC(=O)c3ccccc3N2)cc1` to `Cc1nc2cnccc2n1-c1ccc(C2=Nc3cc(Cl)c(Cl)cc3C(=O)NC2)cc1`, the ED50 falls from 0.75 mg/kg to 0.2 mg/kg (3.8-fold).

System: Mus musculus
Experiment: The compound was tested for their ability to protect mice from lethal effects after administration of PAF (Platelet-Activating Factor)
Format: functional
Summary of the method: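 Mice were given the compound orally and then a lethal injection of PAF. The value is the oral dose (ED50) that protected the mice from PAF-induced death.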

First: Cc1nnc2n1-c1sc3c(c1C(c1ccccc1Cl)=NC2)CC(C(=O)N1CCOCC1)C3 (stereo not given) [BEPAFANT]
Second: CCOC(=O)C1=C(c2ccc(-n3c(C)nc4cnccc43)cc2)NC(C)=C(C(=O)Nc2ccccn2)C1c1ccccc1Cl (stereo not given)
The ED50 of the first is 2.6-fold lower: 0.1 mg/kg for the first, 0.26 mg/kg for the second.
